Experimental data: ChEMBL document CHEMBL4513216, “Probing the Open Global Health Chemical Diversity Library for Multistage-Active Starting Points for Next-Generation Antimalarials” (ACS Infect Dis, 2020)

Assay: Toxicity liver stage against HepG2, at 10uM
Format: cell-based
Design: test concentration 10 uM, cell line HepG2-A16-CD81EGFP
Settings: human, HepG2-A16-CD81EGFP cells; read-out: INHIBITION
Procedure, shortened: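 Uninfected HepG2-A16-CD81EGFP cells, 3 × 10^3 per well, 1536-well, plated on prespotted compound at 10 μM final, parasite-free screening media added to match infected plates; puromycin 10 μM positive, DMSO 0.5% negative; run in parallel with 48 h PbLuc assay at 37 °C, 5% CO2; viability by CellTiter-Glo luminescence, normalized to controls.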

SMILES	cytotoxicity at 10 µM [%]
CCCc1ncc(C(=O)c2ccc(OC)cc2)n1C	22.3
COCC(=O)NC[C@H]1C[C@@H]2CCN1C[C@@H]2CN1CCc2ccccc21	3.29
CC(=O)N1CCC(N2C[C@@H](F)[C@@H](OCc3nc4ncccc4[nH]3)C2)CC1	6.1
COc1ccc2[nH]c(C[C@@H]3C[C@@H](C(C)C)[C@H](CN(C)C)C=C3C)nc2c1	-0.626
CC1(CO)COC(Cc2ccc(Cl)cc2)=N1 (configuration not stated)	12.6
CC1=Nc2c(c(=O)[nH]n2C2CCOCC2)C(c2cccc(O)c2)S1 (configuration not stated)	-6.81
O=C(Cc1cccc(F)c1)N1C[C@H]2CN(Cc3cccnc3)C[C@H]2C1	0.0515
CCN1C(=O)CCC12CCCN(CCc1ccccc1)C2 (configuration not stated)	-0.449
CC(C)NC(=O)[C@H]1CCS(=O)(=O)[C@@H]2CN(c3ncccn3)C[C@H]12	-123
CC(=O)N1CCc2nc3sc(C(N)=O)c(N)c3c(C(F)(F)F)c2C1	6.28
CC(=O)c1cccc(-n2nc(C(C)=O)c(C(C)=O)c2C)c1	4.45
COc1ncccc1C(=O)Nc1nc2c(s1)CN(S(=O)(=O)C1CC1)CC2	-9.04
COc1ccccc1S(=O)(=O)N1CCC(Oc2cccnn2)CC1	-7.33
CCC(=O)N1CCC2(CC1)COc1ccccc1S(=O)(=O)N(C)C2	-6.71
Cc1noc(C2CCC3(CCN(C(=O)C4=CCCCC4)CC3)O2)n1 (configuration not stated)	-7.36
COCCN1CCN(C(=O)C2CC=CC2)Cc2cccnc21	-11.1
c1cnc(N2C[C@H]3CCN(c4cccnc4)C[C@H]3C2)nc1	-14.7
O=C(NCC1CC1)C1CN(C(=O)c2cccnc2)CC12CCOCC2 (configuration not stated)	3.25
COCC(=O)Nc1cnn(COc2ccc(F)cc2Cl)c1	-4.52
CCn1cc(Br)c(C(=O)NCc2cccnc2)n1	-10.1
Cc1nccn1[C@@H]1CC[C@@H](N(C)S(=O)(=O)c2ccccc2F)[C@H]1O	1.17
Cc1c[nH]c(C2CCCN2C(=O)CCc2c(C)n[nH]c2C)n1 (configuration not stated)	-1.4

SMILES	cytotoxicity at 10 µM [%]
CC1(C(=O)NC2CCCC2)CCCN(c2ncccn2)C1 (configuration not stated)	-27.3
CCS(=O)(=O)N1CCCC(c2ccnc(N(C)C)c2)C1 (configuration not stated)	-5.16
CC(C)(C)C(=O)Nc1cnn(-c2ccccc2S(C)(=O)=O)c1	3.65
COc1ccccc1OCCNC(=O)NCc1nc(C)no1	6.67
CCc1cnc(CN(C)C2CCN(c3sccc3C#N)C2=O)s1 (configuration not stated)	8.32
COc1cccc(OC)c1CC(=O)NC(C#N)c1ccsc1 (configuration not stated)	14.9
CCn1c(C)cc(C(=O)N2CCC(Nc3cccnn3)CC2)c1C	4.71
CC(=O)NC1(C(=O)N2CCC(Nc3cccnn3)CC2)CCCCC1	-5.26
Cc1nc(N2CCN(C(=O)CC3CCCC3)CC2)c2cnn(C)c2n1	6.24
CCOCCC1(CNC(=O)c2ccsc2)CCC1	7.92
COc1ncccc1CNC(=O)N1CCC(CNC(C)=O)CC1	3.4
Cc1c(C(=O)NCCCC(N)=O)sc2ccc(F)cc12	14.6
OCC1(NCc2cnc(-c3cccs3)s2)CCOCC1	-1.99
CN(Cc1cnn(C)c1)C(=O)c1ccc(=O)n(Cc2ccccc2)n1	-134
Cc1nsc(NCCNS(=O)(=O)c2ccccc2)n1	-2.78
CCOc1ncccc1C(=O)N1CCCC(n2nc(C)cc2C)C1 (configuration not stated)	-5.54
NC(=O)N1CC(OCc2cccc3ccccc23)C1	-0.396
CCN(C)c1ccc(CNC(=O)c2ccc(NC(N)=O)cc2)cc1F	7.52
O=c1[nH]c2ccccc2c(=O)n1Cc1nnnn1C1CC1	-16.1
CC(C)NC(=O)CC(C)NC(=O)N(C)Cc1cc(Cl)cn1C (configuration not stated)	-0.414
CCN1CCN(S(=O)(=O)c2c[nH]c(C(C)C)n2)c2ccccc21	4.65
O=C(NCCN1CCOCC1)N(Cc1ccoc1)C1CCCCC1	-0.315

SMILES	cytotoxicity at 10 µM [%]
Cc1ccsc1C(=O)Nc1cc(Br)c(=O)n(C)c1	-15.1
CC(C)(C(N)=O)S(=O)(=O)c1ccc(Br)cc1	4.4
CCN(c1ccc(C(=O)NCc2ccnc(C)n2)cc1)C(C)C	-8.78
N#Cc1cccnc1NCc1cccnc1N1CCC(C(N)=O)CC1	-0.179
CN(CCOc1cccc(CN)c1)C1CCOCC1	-1.35
O=C(NCC(O)c1ccc(F)c(F)c1)c1cccnc1OCC(F)(F)F (configuration not stated)	-10.2
O=C(CCc1nccs1)N1CCCC(N2CCNC2=O)C1 (configuration not stated)	-18.3
CCN(Cc1cccnc1)CC1CCCO1 (configuration not stated)	-10.7
Cc1cc2ccccc2n1CCC(=O)NCCS(C)(=O)=O	-5.79
Cc1cc(C(F)(F)F)cc(N2C[C@@H](CN(C)CCO)[C@@H](CO)C2)n1	-14.4
Cc1nc(CC(=O)N2CCCN(c3ccc(F)cc3)CC2)cs1	3.35
CCN1CCC(CC(=O)NCCc2nc(N)cc(O)n2)CC1	0.821
Cc1ncsc1CCN(C)C(=O)C(c1cccnc1)N1CCOCC1 (configuration not stated)	-6.02
O=C1CCOCCN1Cc1ccc(Cl)c(F)c1	-3.31
Cc1cccc(C(C(=O)N2CCN(C(=O)c3ccc[nH]3)CC2)N(C)C)c1 (configuration not stated)	-7.55
CC1(C)CNC(=O)c2nc(-c3nnc(-c4ccccc4)[nH]3)[nH]c2C1	-5.79
COCCC1(CO)CCCN(C(=O)c2cc(=O)[nH]c(=O)[nH]2)C1 (configuration not stated)	-5.16
CCc1nc2c(c(N(C)Cc3nncn3CCOC)n1)CCNCC2	-7.63
O=c1c2ccccc2cnn1Cc1cncn1C1CC1	3.72
O=C(c1cncc(NCC2COc3ccccc3C2)n1)N1CCCCC1 (configuration not stated)	1.64
CO[C@H]1CNC[C@@H]1NC(=O)CCc1nc(-c2ccccc2)no1	-1.13
Nc1cnc(-c2cccc3c2CCNC3)cn1	-12

SMILES	cytotoxicity at 10 µM [%]
O=C(C1CCCC1)N1CC[C@]2(O)CCN(Cc3ncccn3)C[C@@H]2C1	9.04
CCc1ncc(C(=O)NCCn2c(C)cc(C)nc2=O)cn1	-1.75
COc1ccc(OCC(C)NS(C)(=O)=O)cc1 (configuration not stated)	16.6
COc1ccccc1OCc1cc(C(=O)N2C[C@H](O)[C@@H](N(C)C)C2)n[nH]1	3.2
O=C(O)[C@]12CCCN(Cc3ccncc3)[C@@H]1CCN(c1cnccn1)C2	20.4
Cc1scc(C(=O)N2CCC3(CC(=O)NC3=O)C2)c1-c1ccccc1 (configuration not stated)	-17.5
Cc1nc(-c2cccc(C(=O)O)c2)cc(C2CCN(C(C)C)C2)n1 (configuration not stated)	5.32
Cc1cnc(C(=O)N2CCCCC2c2[nH]ncc2S(C)(=O)=O)cn1 (configuration not stated)	2.12
CCOc1ccc2cc(C(=O)N3CCn4c(CC)nnc4C3)[nH]c2c1	-4.77
COC(=O)c1ccc(N2CCN(CCS(C)(=O)=O)C(C)C2)cc1 (configuration not stated)	-5.57
O=C(CN1CCCCC1Cn1cncn1)NCCOc1ccccc1 (configuration not stated)	-3.54
CCNc1cc2c(nn1)CCN(C(=O)CCc1c(C)noc1Cl)C2	-3.25
Cc1nnc(NCc2cccnc2OCC(F)(F)F)c(C#N)c1C	-7.77
Cc1nnc2n1CCN(Cc1csc(COc3ccccc3)n1)C2	-14.3
CCc1noc(C(C)N2CCN(CCN3CCCC3=O)CC2)n1 (configuration not stated)	-9.37
Cc1cccc(NC2CCN(C(=O)Nc3ccc(F)cc3C)CC2)n1	-11.7
O=C(CCCc1ccccn1)N1CCCC1c1noc(C2CC2)n1 (configuration not stated)	-4.47
Cc1ccc(F)c(NC(=O)NCCCn2nc3ccccn3c2=O)c1	-13.3
Cn1nc2c(cc1=O)CN(Cc1coc(-c3ccc(F)cc3)n1)CC2	-11.5
CC(NC(N)=O)C(=O)N(C)CCCc1cc(-c2ccccc2)no1 (configuration not stated)	-1.86
CS(=O)(=O)NCC1CCCN(C(=O)COc2ccc(F)cc2)C1 (configuration not stated)	-6.38
CCc1noc(C(C)N2CCN(Cc3ncc(C(C)(C)C)o3)CC2)n1 (configuration not stated)	-6.62

SMILES	cytotoxicity at 10 µM [%]
CCNc1cc2c(nn1)CCN(C(=O)c1ccc(NC3CC3)nc1)C2	-12.3
CC(c1ccc(F)c(F)c1)N1CCN(Cc2nccn2C)CC1 (configuration not stated)	-2.76
Cn1c(C2CC2)nc2c1CCN(CCS(=O)(=O)c1ccccc1)C2	3.73
CCn1nc2c(cc1=O)CN(CC(=O)Nc1nc(C)c(C)s1)CC2	-8.8
COC(=O)c1ccc(CN[C@@H]2COC[C@H]2Cc2cc(C)no2)cc1	-23
Cc1oncc1C(=O)N[C@@H]1CN(Cc2ccco2)C[C@@H]2CCCO[C@@H]21	-109
c1cnc2c(c1)cc([C@@H]1CCCO1)n2CCN1CCOCC1	-19.7
Cc1ccc(C(=O)N2C[C@@H]3[C@@H](C2)OCC(=O)N3Cc2cccnc2)o1	3.8
Cc1nc(C2(O)CCCNCC2)sc1CCOc1ccccc1F (configuration not stated)	-36.5
C[C@@H]1CN(C2CCOC2)C[C@]12CCN(Cc1cccnc1)C2=O (some centres not stated)	-106
COCC(=O)NC[C@]12COC[C@H]1CN(Cc1ccc3c(c1)OCO3)C2	-112
CN(C)S(=O)(=O)N1CC[C@]2(C[C@H](Oc3cccnc3)CO2)C1	-0.465
Cc1cccc(CN2CCC3(CCCN(C(=O)NC4CC4)C3)C2=O)n1 (configuration not stated)	12.2
Cc1ccoc1C(=O)N1C[C@@H]2[C@@H](C1)OCC(=O)N2Cc1cccnc1	9.38
CO[C@H]1CCN(Cc2cnn(C)c2)[C@@H]2CN(Cc3cccnc3)C[C@H]12	-4.17
NC(=O)C1Cn2ccnc2C2(CCN(C(=O)NC3CCCC3)CC2)O1 (configuration not stated)	-104
c1ccc(CO[C@@H]2CN(Cc3cccnc3)[C@@H]3COC[C@@H]32)nc1	-98.7
Cc1ccc(CNS(=O)(=O)C=c2[nH]c(=O)n3cccc3c2=O)cc1	6.38
CN(C)C(=O)CN1C[C@H]2CC[C@@H](C1)N(Cc1cc(F)ccc1F)C2	-24
